Reference: ChEMBL document CHEMBL1130071, “Pyrrolomorphinans as delta opioid receptor antagonists. The role of steric hindrance in conferring selectivity” (J Med Chem, 1997)

Columns and labels:
[1] = molecular target: Kappa-type opioid receptor (Cavia porcellus) (UniProt P41144); experiment: Agonist activity against guinea pig ileum kappa receptor relative to ethylketazocine; format: functional, tissue-based
How it was run: (§1)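 Agonist activity in MVD or GPI preparations; ligands that were not full agonists tested at 1 µM, activity expressed as percent of maximal response.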

[2] = molecular target: Mu-type opioid receptor (Homo sapiens) (UniProt P35372); experiment: Selectivity ratio measured as the delta IC50 to that of mu IC50 values.; format: functional
Sequence of Mu-type opioid receptor (Homo sapiens) (P35372 whole entry): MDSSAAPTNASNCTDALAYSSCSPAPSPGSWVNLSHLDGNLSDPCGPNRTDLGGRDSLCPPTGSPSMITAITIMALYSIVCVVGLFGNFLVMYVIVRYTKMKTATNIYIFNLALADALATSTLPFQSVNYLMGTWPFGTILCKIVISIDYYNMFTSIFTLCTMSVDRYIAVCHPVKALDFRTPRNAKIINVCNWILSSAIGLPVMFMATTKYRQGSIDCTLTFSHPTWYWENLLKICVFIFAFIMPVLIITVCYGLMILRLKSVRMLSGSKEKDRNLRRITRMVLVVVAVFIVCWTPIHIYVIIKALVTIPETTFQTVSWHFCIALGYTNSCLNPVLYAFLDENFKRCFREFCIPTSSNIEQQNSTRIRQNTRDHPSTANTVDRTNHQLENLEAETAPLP

[3] = molecular target: Kappa-type opioid receptor (Homo sapiens) (UniProt P41145); experiment: Selectivity ratio measured as the delta IC50 to that of kappa IC50 values.; format: functional
Sequence of Kappa-type opioid receptor (Homo sapiens) (P41145 whole entry): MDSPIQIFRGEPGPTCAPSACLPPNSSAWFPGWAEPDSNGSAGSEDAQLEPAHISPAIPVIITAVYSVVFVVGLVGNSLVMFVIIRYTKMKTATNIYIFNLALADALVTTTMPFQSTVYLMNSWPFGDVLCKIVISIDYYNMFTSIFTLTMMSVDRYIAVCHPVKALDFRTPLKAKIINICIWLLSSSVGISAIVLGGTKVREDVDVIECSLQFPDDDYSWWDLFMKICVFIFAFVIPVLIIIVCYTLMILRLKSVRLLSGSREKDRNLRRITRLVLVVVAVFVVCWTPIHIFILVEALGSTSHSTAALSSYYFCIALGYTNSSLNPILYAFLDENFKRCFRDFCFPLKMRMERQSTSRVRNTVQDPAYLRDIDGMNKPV

[4] = molecular target: Mu-type opioid receptor (Cavia porcellus) (UniProt P97266); experiment: Agonist activity against guinea pig ileum Opioid receptor mu 1; format: functional, tissue-based; how it was run: as §1
Sequence of Mu-type opioid receptor (Cavia porcellus) (P97266 whole entry): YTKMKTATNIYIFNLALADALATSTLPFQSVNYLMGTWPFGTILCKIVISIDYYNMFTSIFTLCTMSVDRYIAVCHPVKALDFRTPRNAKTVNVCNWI

[5] = molecular target: Delta-type opioid receptor (Mus musculus) (UniProt P32300); experiment: Agonist activity in mouse vas deferens assay relative to DADLE; format: functional, tissue-based; how it was run: as §1
Sequence of Delta-type opioid receptor (Mus musculus) (P32300 whole entry): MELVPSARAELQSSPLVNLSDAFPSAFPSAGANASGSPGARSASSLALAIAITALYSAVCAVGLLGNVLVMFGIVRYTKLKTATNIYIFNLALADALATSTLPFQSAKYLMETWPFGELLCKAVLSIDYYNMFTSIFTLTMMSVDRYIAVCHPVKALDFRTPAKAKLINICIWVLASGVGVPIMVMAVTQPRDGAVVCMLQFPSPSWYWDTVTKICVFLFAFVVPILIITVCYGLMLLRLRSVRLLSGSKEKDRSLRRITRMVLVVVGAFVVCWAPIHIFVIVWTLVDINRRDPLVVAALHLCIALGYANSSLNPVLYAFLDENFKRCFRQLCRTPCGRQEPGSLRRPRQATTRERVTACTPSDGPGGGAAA

[6] = molecular target: Delta-type opioid receptor (Mus musculus) (UniProt P32300); experiment: Activity against Opioid receptor delta 1 on electrically stimulated mouse vas deferens using DADLE as agonist; format: functional, tissue-based
How it was run: (§2)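 Antagonist test in electrically stimulated smooth muscle, DADLE in MVD, morphine or ethylketazocine in GPI: ligand (100 nM) preincubated with the preparation 15 min before agonist testing. IC50 ratio = agonist IC50 with test compound / control IC50 in same preparation; Ke = [antagonist]/(IC50 ratio − 1).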

[7] = molecular target: Kappa-type opioid receptor (Cavia porcellus) (UniProt P41144); experiment: Activity against Opioid receptor kappa 1 on electrically stimulated guinea pig ileum using ethylketazocine as the standard agonist.; format: functional, tissue-based; how it was run: as §2
[8] = molecular target: Mu-type opioid receptor (Cavia porcellus) (UniProt P97266); experiment: Activity against mu receptor on electrically stimulated guinea pig ileum using morphine as the standard agonist (Opioid receptor mu 1); format: functional, tissue-based; how it was run: as §2
[9] = molecular target: Mu-type opioid receptor (Cavia porcellus) (UniProt P97266); experiment: Agonist guinea pig ileum; format: functional, tissue-based; how it was run: as §1
[10] = molecular target: Mu-type opioid receptor (Cavia porcellus) (UniProt P97266); experiment: Agonist guinea pig ileum (Opioid receptor mu 1); format: functional, tissue-based; how it was run: as §1
Mu-type opioid receptor = Mu-type opioid receptor (Mus musculus, UniProt P42866); experiment: Binding affinity against Opioid receptor mu 1 binding in ICR mouse brain membranes using the radioligand [3H][Ala2,Glyol5]enkephalin; format: cell membranes, Membrane
Sequence of Mu-type opioid receptor (P42866 whole entry): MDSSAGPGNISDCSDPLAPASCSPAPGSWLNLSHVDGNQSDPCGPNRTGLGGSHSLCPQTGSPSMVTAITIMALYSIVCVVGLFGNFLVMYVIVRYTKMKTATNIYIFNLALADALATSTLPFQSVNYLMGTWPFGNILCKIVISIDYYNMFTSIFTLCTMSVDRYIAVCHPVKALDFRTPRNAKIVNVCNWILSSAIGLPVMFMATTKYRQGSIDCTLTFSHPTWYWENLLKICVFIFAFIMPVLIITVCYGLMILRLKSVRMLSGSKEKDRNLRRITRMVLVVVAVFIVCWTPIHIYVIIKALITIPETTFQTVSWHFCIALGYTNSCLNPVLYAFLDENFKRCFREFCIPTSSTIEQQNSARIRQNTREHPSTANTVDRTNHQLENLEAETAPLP
How it was run: (§3)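 Competition binding on ICR mouse brain membranes using selective radioligands: [3H]naltrindole (δ), [3H]DAMGO (μ), [3H]U69593 (κ). Ki reported as mean ± SEM of at least three determinations.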

[11] = molecular target: Delta-type opioid receptor (Mus musculus, UniProt P32300); experiment: Binding affinity against Opioid receptor delta 1 receptor binding in ICR mouse brain membranes using the radioligand [3H]naltrindole; format: cell membranes, Membrane; how it was run: as §3
Sequence of Delta-type opioid receptor (P32300 whole entry): as the sequence (P32300 whole entry) above

[12] = molecular target: Kappa-type opioid receptor (Mus musculus, UniProt P33534); experiment: Binding affinity against Opioid receptor kappa 1 binding in ICR mouse brain membranes using the radioligand [3H]U-69593; format: cell membranes, Membrane; how it was run: as §3
Sequence of Kappa-type opioid receptor (P33534 whole entry): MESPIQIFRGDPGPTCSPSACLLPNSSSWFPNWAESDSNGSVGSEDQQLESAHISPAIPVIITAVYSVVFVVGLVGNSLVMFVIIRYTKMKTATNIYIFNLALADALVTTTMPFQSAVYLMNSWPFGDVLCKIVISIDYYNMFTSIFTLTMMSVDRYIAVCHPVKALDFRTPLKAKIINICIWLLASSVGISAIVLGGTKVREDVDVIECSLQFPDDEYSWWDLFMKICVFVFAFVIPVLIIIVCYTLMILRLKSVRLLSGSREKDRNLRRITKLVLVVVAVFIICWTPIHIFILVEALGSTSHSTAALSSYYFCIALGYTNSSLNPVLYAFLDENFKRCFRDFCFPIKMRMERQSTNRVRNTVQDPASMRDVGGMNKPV

[13] = molecular target: Delta-type opioid receptor (Homo sapiens) (UniProt P41143); experiment: Selectivity ratio measured as the kappa Ki to that of delta Ki values.
Sequence of Delta-type opioid receptor (Homo sapiens) (P41143 whole entry): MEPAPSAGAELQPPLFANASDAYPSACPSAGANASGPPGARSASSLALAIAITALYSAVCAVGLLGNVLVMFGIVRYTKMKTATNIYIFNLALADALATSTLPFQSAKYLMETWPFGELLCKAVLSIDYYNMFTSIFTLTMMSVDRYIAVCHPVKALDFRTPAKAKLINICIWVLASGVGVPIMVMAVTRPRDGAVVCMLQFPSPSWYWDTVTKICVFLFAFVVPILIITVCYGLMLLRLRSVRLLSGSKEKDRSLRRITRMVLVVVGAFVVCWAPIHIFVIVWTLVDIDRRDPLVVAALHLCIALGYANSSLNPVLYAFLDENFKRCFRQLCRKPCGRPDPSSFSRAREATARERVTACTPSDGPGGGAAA
How it was run: (§4)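 Ki selectivity ratio = Ki at κ or μ (ICR mouse brain membranes, [3H]U69593 or [3H]DAMGO) divided by Ki at δ ([3H]naltrindole competition).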

[14] = molecular target: Delta-type opioid receptor (Homo sapiens) (UniProt P41143); experiment: Selectivity ratio measured as the mu Ki to that of delta Ki values.; how it was run: as §4

Sequence of Kappa-type opioid receptor (Cavia porcellus) (P41144 whole entry): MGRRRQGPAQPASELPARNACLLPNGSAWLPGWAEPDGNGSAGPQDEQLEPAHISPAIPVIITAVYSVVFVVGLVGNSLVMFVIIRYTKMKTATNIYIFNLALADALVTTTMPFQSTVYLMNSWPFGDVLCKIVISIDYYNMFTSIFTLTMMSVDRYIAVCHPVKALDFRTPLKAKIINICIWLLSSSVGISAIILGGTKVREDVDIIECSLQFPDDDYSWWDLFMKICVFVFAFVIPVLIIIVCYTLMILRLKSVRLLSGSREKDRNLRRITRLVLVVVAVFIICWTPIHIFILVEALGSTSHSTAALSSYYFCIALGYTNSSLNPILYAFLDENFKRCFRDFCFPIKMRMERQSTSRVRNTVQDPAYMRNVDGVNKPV

CC(C)Cc1[nH]c2c(c1-c1ccccc1)C[C@@]1(O)C3Cc4ccc(O)c5c4C1(CCN3CC1CC1)[C@H]2O5 (stereo not given in full)
IC50 ratio [1]: 1.3
Selectivity ratio [2]: 0.2
Selectivity ratio [3]: 0.2
IC50 ratio [4]: 4.1
IC50 ratio [5]: 0.76

Cc1c(CC(C)C)[nH]c2c1C[C@@]1(O)C3Cc4ccc(O)c5c4C1(CCN3CC1CC1)[C@H]2O5 (stereo not given in full)
Ke [6]: 3.3 nM
IC50 ratio [1]: 380
IC50 ratio [4]: 380
IC50 ratio [5]: 32

Oc1ccc2c3c1O[C@H]1c4[nH]ccc4C[C@@]4(O)C(C2)N(CC2CC2)CCC314 (stereo not given in full)
Ke [6]: 3.2 nM
Ke [7]: 3.2 nM
Selectivity ratio [2]: 0.03
Selectivity ratio [3]: 0.17
Ke [8]: 0.65 nM

Oc1ccc2c3c1O[C@H]1c4[nH]c(-c5ccccc5)c(-c5ccccc5)c4C[C@@]4(O)C(C2)N(CC2CC2)CCC314 (stereo not given in full)
IC50 ratio [9]: 1.1
Selectivity ratio [2]: 1
IC50 ratio [10]: 1.2
Selectivity ratio [3]: 1
IC50 ratio [5]: 1.4

Oc1ccc2c3c1O[C@H]1c4[nH]c5ccccc5c4C[C@@]4(O)[C@@H](C2)N(CC2CC2)CC[C@]314 [NALTRINDOLE]
Ki (Mu-type opioid receptor): 6.1 nM
Ki [11]: 0.04 nM
Ki [12]: 355 nM

Cn1c2c(c3c1[C@@H]1Oc4c(O)ccc5c4C14CCN(CC1CC1)C(C5)[C@]4(O)C3)CCCC2 (stereo not given in full)
Ke [7]: 254 nM
Ke [8]: 158 nM

Oc1ccc2c3c1O[C@H]1c4[nH]cc(-c5ccccc5)c4C[C@@]4(O)C(C2)N(CC2CC2)CCC314 (stereo not given in full)
Ki (Mu-type opioid receptor): 21 nM
Ki [11]: 2.7 nM
Ki [12]: 45 nM
IC50 ratio [1]: 2.1
Selectivity ratio [13]: 16.7
Selectivity ratio [2]: 0.7
Selectivity ratio [3]: 0.7
IC50 ratio [4]: 2.3
Selectivity ratio [14]: 7.8
IC50 ratio [5]: 1.5

CCCCc1c(CC(C)C)[nH]c2c1C[C@@]1(O)C3Cc4ccc(O)c5c4C1(CCN3CC1CC1)[C@H]2O5 (stereo not given in full)
Ke [6]: 11.4 nM
IC50 ratio [1]: 0.99
Selectivity ratio [2]: 10
Selectivity ratio [3]: 10
IC50 ratio [4]: 0.76
IC50 ratio [5]: 9.8

O=C1/C(=C/c2ccccc2)C[C@@]2(O)[C@H]3Cc4ccc(O)c5c4[C@@]2(CCN3CC2CC2)[C@H]1O5
Selectivity ratio [2]: 2.7
Selectivity ratio [3]: 18

Cc1[nH]c2c(c1Cc1ccccc1)C[C@@]1(O)C3Cc4ccc(O)c5c4C1(CCN3CC1CC1)[C@H]2O5 (stereo not given in full)
Ki (Mu-type opioid receptor): 28 nM
Ke [6]: 2.1 nM
Ki [11]: 0.35 nM
Ki [12]: 41 nM
IC50 ratio [1]: 1.3
Selectivity ratio [13]: 117
Selectivity ratio [2]: 50
Selectivity ratio [3]: 50
IC50 ratio [4]: 1.3
Selectivity ratio [14]: 80
IC50 ratio [5]: 50

Cc1[nH]c2c(c1C)C[C@@]1(O)C3Cc4ccc(O)c5c4C1(CCN3CC1CC1)[C@H]2O5 (stereo not given in full)
Ki (Mu-type opioid receptor): 39 nM
Ke [6]: 14.8 nM
Ki [11]: 0.41 nM
Ki [12]: 22 nM
IC50 ratio [1]: 1.4
Selectivity ratio [13]: 53.7
Selectivity ratio [2]: 5
Selectivity ratio [3]: 7
IC50 ratio [4]: 1.5
Selectivity ratio [14]: 95
IC50 ratio [5]: 7.7

CCCCc1c(C)[nH]c2c1C[C@@]1(O)C3Cc4ccc(O)c5c4C1(CCN3CC1CC1)[C@H]2O5 (stereo not given in full)
Ki (Mu-type opioid receptor): 57 nM
Ke [6]: 6.7 nM
Ki [11]: 12 nM
Ki [12]: 39 nM
IC50 ratio [1]: 0.95
Selectivity ratio [13]: 3.3
Selectivity ratio [2]: 8
Selectivity ratio [3]: 17
IC50 ratio [4]: 2.1
Selectivity ratio [14]: 4.8
IC50 ratio [5]: 16.8

Cc1[nH]c2c(c1-c1ccccc1)C[C@@]1(O)C3Cc4ccc(O)c5c4C1(CCN3CC1CC1)[C@H]2O5 (stereo not given in full)
IC50 ratio [1]: 0.98
Selectivity ratio [2]: 1.6
Selectivity ratio [3]: 1.6
IC50 ratio [4]: 0.9
IC50 ratio [5]: 1.6
